In the library only some 4% were active in any assay of this set; here they are far more common.
Arr AP2 block: human beta-arrestin and AP2 interaction inhibition | FITC-arrestin peptide / GST-AP2 beads, flow cytometry; AP2 beta2 appendage carries R879A mutation | inhibition, % at 10 µM | 340,000 tested, 0.31% active;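 active = inhibition above a set limit, near 3 SD of compounds lacking own fluorescence, cut at about 54% in these data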;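 note: plate controls were DMSO wells for no effect and 5 µM unlabelled arrestin peptide for full effect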
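test system = AP2 appendage R879A on GSH beads | buffer or medium = PBS plus Tween 20 (0.05%) and BSA (0.1%) | incubation = 12 min plus 1 h, RT | detection = bead flow cytometry, FITC channel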
hiPSC survival: enhancers of human iPSC single-cell survival; 360,000 tested, 0.044% active; AID 602274; hiPSC single-cell survival, ATPlite luminescence; 100% = ROCK inhibitor wells, 0% = DMSO; survival enhancement, % at 20 µM; in the data active = survival enhancement above about 18%;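 note: cells exposed to compounds for 16 hours before the ATP read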
FAS-TE inh: FAS thioesterase (human) inhibition; P49327; 360,000 tested, 0.67% active; inhibition, % at 15 µM; recombinant FAS-TE, OMFH fluorogenic substrate, fluorescence endpoint;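 active = compounds whose normalised, plate-corrected inhibition of enzyme fluorescence in the single-dose primary screen is 50% or more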;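 note: 0% = DMSO with enzyme and 100% = substrate without enzyme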
Target sequence (P49327 whole entry, looked up): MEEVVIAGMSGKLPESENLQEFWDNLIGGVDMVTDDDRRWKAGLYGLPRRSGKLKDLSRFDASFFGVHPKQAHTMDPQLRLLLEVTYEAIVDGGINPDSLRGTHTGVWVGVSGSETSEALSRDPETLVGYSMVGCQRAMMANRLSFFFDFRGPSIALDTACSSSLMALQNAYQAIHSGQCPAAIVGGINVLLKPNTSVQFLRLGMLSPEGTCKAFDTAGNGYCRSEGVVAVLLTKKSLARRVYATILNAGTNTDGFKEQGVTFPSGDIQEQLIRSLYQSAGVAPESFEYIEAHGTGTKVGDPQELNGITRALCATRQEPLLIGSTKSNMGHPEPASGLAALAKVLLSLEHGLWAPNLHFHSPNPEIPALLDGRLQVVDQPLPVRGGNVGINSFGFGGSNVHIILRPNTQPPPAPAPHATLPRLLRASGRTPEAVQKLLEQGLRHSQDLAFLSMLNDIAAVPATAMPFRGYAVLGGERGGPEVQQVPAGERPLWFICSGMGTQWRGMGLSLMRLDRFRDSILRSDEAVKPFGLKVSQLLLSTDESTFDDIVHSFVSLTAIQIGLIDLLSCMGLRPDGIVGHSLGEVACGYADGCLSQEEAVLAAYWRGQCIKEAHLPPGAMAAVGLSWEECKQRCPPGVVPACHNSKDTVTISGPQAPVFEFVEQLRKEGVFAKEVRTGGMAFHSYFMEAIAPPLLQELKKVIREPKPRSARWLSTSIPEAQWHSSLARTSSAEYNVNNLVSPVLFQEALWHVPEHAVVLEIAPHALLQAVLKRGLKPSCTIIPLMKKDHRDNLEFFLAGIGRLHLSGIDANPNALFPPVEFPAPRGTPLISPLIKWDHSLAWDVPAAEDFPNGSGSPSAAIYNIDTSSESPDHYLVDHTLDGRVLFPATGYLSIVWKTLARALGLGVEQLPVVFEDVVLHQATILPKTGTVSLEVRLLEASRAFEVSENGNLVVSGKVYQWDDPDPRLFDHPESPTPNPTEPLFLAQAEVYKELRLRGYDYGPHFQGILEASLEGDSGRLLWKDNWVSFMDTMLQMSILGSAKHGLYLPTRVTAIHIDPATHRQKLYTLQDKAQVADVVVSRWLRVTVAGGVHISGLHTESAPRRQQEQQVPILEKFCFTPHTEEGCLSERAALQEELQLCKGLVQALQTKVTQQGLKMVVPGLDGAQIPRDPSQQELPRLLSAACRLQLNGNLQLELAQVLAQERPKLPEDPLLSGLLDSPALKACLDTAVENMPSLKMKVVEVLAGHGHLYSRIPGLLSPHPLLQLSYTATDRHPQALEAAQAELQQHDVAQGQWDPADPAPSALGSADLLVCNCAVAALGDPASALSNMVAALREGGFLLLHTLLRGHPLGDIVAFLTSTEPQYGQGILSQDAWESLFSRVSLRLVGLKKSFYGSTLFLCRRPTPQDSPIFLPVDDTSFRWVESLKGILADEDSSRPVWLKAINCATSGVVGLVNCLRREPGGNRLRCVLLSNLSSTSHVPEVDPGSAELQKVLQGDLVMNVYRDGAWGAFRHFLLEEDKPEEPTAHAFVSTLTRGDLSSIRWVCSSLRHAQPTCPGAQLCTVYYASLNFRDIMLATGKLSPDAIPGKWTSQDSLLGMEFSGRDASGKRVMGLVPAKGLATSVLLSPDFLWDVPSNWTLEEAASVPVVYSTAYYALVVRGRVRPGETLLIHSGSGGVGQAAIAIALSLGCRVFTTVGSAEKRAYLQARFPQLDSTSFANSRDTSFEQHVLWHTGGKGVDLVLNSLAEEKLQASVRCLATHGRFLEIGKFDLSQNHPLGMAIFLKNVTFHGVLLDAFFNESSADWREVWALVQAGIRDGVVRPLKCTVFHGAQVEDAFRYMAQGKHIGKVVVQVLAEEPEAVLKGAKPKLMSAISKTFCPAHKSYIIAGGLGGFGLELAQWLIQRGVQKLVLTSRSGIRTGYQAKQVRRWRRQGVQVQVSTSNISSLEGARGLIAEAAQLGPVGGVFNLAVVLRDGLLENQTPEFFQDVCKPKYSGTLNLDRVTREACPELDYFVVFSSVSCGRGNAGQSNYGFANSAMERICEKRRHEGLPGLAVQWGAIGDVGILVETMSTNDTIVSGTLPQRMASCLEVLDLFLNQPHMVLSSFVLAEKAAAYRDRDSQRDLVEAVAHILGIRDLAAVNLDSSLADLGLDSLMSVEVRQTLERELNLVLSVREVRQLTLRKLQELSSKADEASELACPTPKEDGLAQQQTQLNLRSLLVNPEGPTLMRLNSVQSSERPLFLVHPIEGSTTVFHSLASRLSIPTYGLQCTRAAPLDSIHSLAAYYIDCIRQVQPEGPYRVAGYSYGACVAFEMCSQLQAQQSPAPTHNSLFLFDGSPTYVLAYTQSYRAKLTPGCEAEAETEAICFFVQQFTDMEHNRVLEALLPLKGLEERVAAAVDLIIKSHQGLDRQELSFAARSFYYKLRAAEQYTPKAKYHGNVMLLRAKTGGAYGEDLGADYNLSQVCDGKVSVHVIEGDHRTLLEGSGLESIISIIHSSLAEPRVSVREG
Cardio protect: modulators protecting cardiomyocytes from myocardial damage. H9c2 cardiomyocytes, H2O2 injury protection, ATPLite, 2 h. AID 588492. protection from H2O2 cell death, % at 20 µM. 360,000 tested, 0.63% active;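 active = compounds giving at least 50% protection of heart cells from peroxide-induced death in the single-dose screen, raw or plate-pattern-corrected value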;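 note: 0% = DMSO wells with peroxide and 100% = DMSO wells without peroxide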
GRIN3A LBD mod: modulates the human NR3A ligand-binding domain; AID 1259313; Tm shift relative to glycine control, % at 25 µM; NR3A LBD differential scanning fluorimetry, Tm shift; 0% = protein alone, 100% = glycine-bound protein; 340,000 tested, 2.5% active;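 active = melting temperature shift of at least 10% of the positive control shift, at one fixed dose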
SENP1 inh: blocks the human SENP1 SUMO protease catalytic domain; Q9P0U3; recombinant SENP1 catalytic domain, CyPet-SUMO1-YPet FRET cleavage; inhibition, % at 10 µM; 360,000 tested, 0.21% active; AID 624204;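 active = inhibition at least 30% at 10 µM, raw YFP signal under a set limit, fluorescence ratio 0.5 to 1.5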;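 note: 0% = enzyme with DMSO and 100% = no enzyme wells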
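Test system: recombinant human SENP1 catalytic domain, His6-tagged / Medium: pH 8 Tris buffer with EDTA, NaCl, BME, BSA, NP40, catalase / Also added: SUMO1 FRET substrate flanked by Cypet and Ypet, 25 nM / Times: 50 min reaction at room temperature / Signal: FRET, CFP and YFP emission / Control set: no-enzyme low control and enzyme-plus-DMSO high control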
FAS-TE inh conf: FAS thioesterase (human) inhibition, confirmation; recombinant FAS-TE, OMFH fluorogenic substrate, fluorescence; inhibition, % at 15 µM; AID 624325; 2,300 tested, 45% active; shares compounds with FAS-TE inh;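 active = compounds inhibiting the enzyme by at least 50% at 15 µM in any one of the replicates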;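 note: 0% = enzyme with DMSO only and 100% = wells lacking enzyme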
* hit, by the source's call; · = not tested or not shown.

SMILES | Arr AP2 block | hiPSC survival | FAS-TE inh | Cardio protect | GRIN3A LBD mod | SENP1 inh | FAS-TE inh conf
CCOc1ccc(Cl)cc1-c1cc(C(=O)NCc2ccccc2OC)[nH]n1 | · | -2.3 | 18.0 | 1.4 | · | 0.8 | ·
Cn1c(SCc2c(Cl)cccc2Cl)nc(C(F)(F)F)cc1=O | -14.5 | -1.3 | 52.0* | 0.3 | 4.3 | 1.5 | 6.7
CCOC(=O)C1(C)CCCCCN1C(=O)/C=C/c1ccccc1 (centres undefined) | · | -1.2 | -3.1 | 2.2 | · | 1.2 | ·
Cc1nc2nc(C)n(CCN3CCOCC3)c(=O)c2c(-c2cccc([N+](=O)[O-])c2)c1C(=O)CCCCCCCCCCN1CCC(c2ccccc2)(c2ccccc2)CC1 | -11.8 | -2.1 | 21.9 | -21.2 | -7.7 | 0.2 | ·
CC(C)(C)c1ccc(C(=O)N2CCC2(C)C(=O)NS(=O)(=O)c2ccc(C#N)cc2)cc1 (centres undefined) | · | 0.8 | 53.3* | 2.0 | · | 1.9 | 65.2*
Cn1nc(C(C)(C)C)cc1NC(=O)C1(C)CCN1C(=O)c1ccccc1CCc1ccccc1 (centres undefined) | · | 0.0 | 18.4 | -0.5 | · | -1.3 | ·
O=C(COc1ncnc2cc([N+](=O)[O-])ccc12)NCCc1ccc(Cl)cc1 | 11.6 | 0.1 | 28.6 | -6.0 | -4.8 | -35.5 | ·
O=C1OCCN1C(=O)[C@H]1[C@H](c2ccc(F)cc2)C(c2ccc(F)cc2)=NN1c1ccccc1 | 4.5 | -2.6 | 73.6* | 13.6 | -3.9 | -27.7 | 4.0
O=C(Cn1c(=O)c2sccc2n(Cc2ccc([N+](=O)[O-])cc2)c1=O)NCCc1ccccc1 | 4.3 | 0.2 | 74.9* | 1.1 | -4.9 | 1.3 | 75.8*
COCc1c(C(=O)Nc2nnc(C3CC3)s2)oc2ccccc12 | · | 6.6 | 1.7 | -0.4 | · | 1.4 | ·
CSc1ccc(CNC(=O)C2(C)CCCN(C(C)C)C2)cc1 (centres undefined) | · | -2.1 | -4.8 | 0.6 | · | -1.9 | ·
CC(C)(C)OC(=O)CNC(=O)c1[nH]cnc1C(=O)N[C@@H](CCCCNC(=O)OC(C)(C)C)C(=O)OC(C)(C)C | 0.6 | -2.9 | 87.0* | 17.8 | 4.5 | 1.0 | 92.4*
Cn1c(SCc2cccc(Cl)c2)nc(C(F)(F)F)cc1=O | -2.6 | -1.3 | 63.4* | -11.2 | 3.8 | 0.9 | 61.6*
C[C@H](NC(=O)c1nc[nH]c1C(=O)N[C@@H](CCCCNC(=O)OC(C)(C)C)C(=O)OC(C)(C)C)C(=O)OCc1ccccc1 | 33.4 | -2.6 | 87.3* | -0.2 | -5.7 | 0.1 | 74.3*
N#Cc1cccc(-n2c(-c3ccccc3)nnc2-c2ccccc2)c1C#N | 0.9 | -0.4 | 58.5* | 17.5 | -8.3 | -0.8 | 17.1
COc1cccc2sc3cc(NCc4ccc(C)o4)ccc3c(=O)c12 | 4.1 | -3.0 | 7.4 | -0.9 | -2.8 | -66.4 | ·
COc1ccc(NC(=O)c2ccc(C#N)cc2)cc1NS(=O)(=O)c1ccc(F)cc1 | 46.0 | 2.0 | -0.1 | 16.9 | 0.3 | 1.7 | ·
CCCCN(C)CCNC(=O)C(=O)c1c(C)[nH]c2ccccc12 | 13.0 | -0.8 | -3.6 | 9.3 | 0.6 | 0.1 | ·
CC(=O)OC[C@@H]1CN(Cc2ccccc2)C[C@H](n2cnc3c(Nc4ccccc4)ncnc32)O1 | · | 1.7 | 2.6 | 9.1 | · | -3.1 | ·
COc1cc(N(C)C)c([N+](=O)[O-])cc1C(=O)NC(C)CNc1ccc([N+](=O)[O-])cc1Cl (centres undefined) | 0.2 | 0.4 | 70.5* | 31.9 | -2.2 | -2.1 | 59.2*
Cc1ccc(C(C(=O)NCc2ccccc2)N(Cc2cccs2)C(=O)c2ccc3c(c2)OCCO3)cc1 (centres undefined) | 16.7 | -0.2 | 51.1* | 55.8* | 0.2 | 0.4 | 31.9
Cc1cccc(C(=O)Oc2ccccc2/C=N/NC(=O)c2ccc(NC(=O)C(C)(C)C)cc2)c1 | 27.4 | 3.2 | 66.3* | -0.8 | 6.0 | 1.0 | 18.1
COc1ccc(C(=O)N2CCC(C)(C(=O)NS(=O)(=O)C3CC3)C2)cc1 (centres undefined) | · | -2.7 | -6.6 | -0.7 | · | 2.0 | ·
